Key:
[1] = target: T1, Protein cereblon/Androgen receptor (Homo sapiens, UniProt P10275+Q96SW2); assay: Protac activity at CRBN/AR in human LNCaP cells assessed as AR degradation at 0.1 uM by western blotting analysis relative to control; assay type: cell-based
Procedure, shortened: (§1)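 LNCaP (IMDM) or 22RV1 (RPMI 1640) cells with 10% FBS at 37 °C, 5% CO2, treated with DMSO vehicle as control. Cells lysed in RIPA buffer (50 mM Tris-HCl pH 7.5, 150 mM NaCl, 1% Triton X-100, 0.1% SDS, 0.5% deoxycholate, protease inhibitors). Protein quantified by Bradford assay. Immunoblotted for AR with tubulin as loading control, HRP chemiluminescence detection.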

[2] = target: T1, Protein cereblon/Androgen receptor; assay: Protac activity at CRBN/AR in human LNCaP cells assessed as AR degradation at 1 uM by Western blotting analysis relative to control; assay type: cell-based; procedure, shortened: as §1
[3] = target: T1, Protein cereblon/Androgen receptor; assay: Protac activity at CRBN/AR in human LNCaP cells assessed as AR degradation at 10 uM by Western blotting analysis relative to control; assay type: cell-based; procedure, shortened: as §1
[4] = test system: LNCaP; assay: Antiproliferative activity against human LNCaP cells assessed as reduction in cell viability after 6 days by CellTiter-Glo assay; assay type: functional; details: 144 h, time 6 day
Procedure, shortened: (§2)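 LNCaP seeded at 1.5 × 10³ and VCaP at 4 × 10³ cells per well in 96-well plates. Cells grown in IMDM with 10% FBS and antibiotic-antimycotic at 37 °C, 5% CO2, with DMSO as vehicle. IC50 from nonlinear regression of log(inhibitor) versus response.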

[5] = test system: VCaP; assay: Antiproliferative activity against human VCaP cells assessed as reduction in cell viability after 6 days by CellTiter-Glo assay; assay type: functional; details: 144 h, time 6 day; procedure, shortened: as §2
[6] = Metabolic stability in mouse liver microsomes assessed as compound remaining at 1 uM after 30 mins in presence of NADPH-regenerating system; assay type: ADME, Microsome; details: read-out: Stabilty
Procedure, shortened: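 Mouse liver microsomes at 0.5 mg protein/mL in 100 mM PBS, pH 7.4. Reaction started with NADPH-regenerating solution (1.3 mM NADP+, 3.3 mM glucose-6-phosphate, 0.4 U/mL G6PDH, 3.3 mM MgCl2). Incubated 30 min at 37 °C, stopped with ice-cold acetonitrile, centrifuged. Percent remaining reported as mean ± SD, n = 3.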

T1 sequence (P10275 whole entry, looked up): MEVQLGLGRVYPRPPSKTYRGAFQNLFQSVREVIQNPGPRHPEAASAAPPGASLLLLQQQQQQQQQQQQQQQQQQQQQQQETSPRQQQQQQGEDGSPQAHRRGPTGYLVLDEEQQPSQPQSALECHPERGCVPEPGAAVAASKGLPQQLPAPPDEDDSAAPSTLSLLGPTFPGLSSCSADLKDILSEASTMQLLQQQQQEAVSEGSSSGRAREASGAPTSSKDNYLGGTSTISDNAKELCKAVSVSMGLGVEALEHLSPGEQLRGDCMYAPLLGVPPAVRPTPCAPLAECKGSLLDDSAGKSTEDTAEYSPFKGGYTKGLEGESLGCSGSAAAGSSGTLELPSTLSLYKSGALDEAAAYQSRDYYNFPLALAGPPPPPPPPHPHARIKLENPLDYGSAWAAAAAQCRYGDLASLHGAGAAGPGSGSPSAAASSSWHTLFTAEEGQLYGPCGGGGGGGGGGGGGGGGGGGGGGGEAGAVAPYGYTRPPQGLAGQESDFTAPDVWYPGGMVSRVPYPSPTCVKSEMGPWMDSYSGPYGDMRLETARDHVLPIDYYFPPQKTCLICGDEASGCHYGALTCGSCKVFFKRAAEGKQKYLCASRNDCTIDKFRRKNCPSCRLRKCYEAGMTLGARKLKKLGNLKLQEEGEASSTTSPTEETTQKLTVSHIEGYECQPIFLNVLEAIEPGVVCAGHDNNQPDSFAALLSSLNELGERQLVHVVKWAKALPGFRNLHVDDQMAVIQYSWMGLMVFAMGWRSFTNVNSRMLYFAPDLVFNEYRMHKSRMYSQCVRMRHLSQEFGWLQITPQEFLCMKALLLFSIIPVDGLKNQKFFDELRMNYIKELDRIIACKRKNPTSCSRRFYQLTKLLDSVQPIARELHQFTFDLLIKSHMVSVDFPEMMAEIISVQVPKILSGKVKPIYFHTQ
T1 sequence (Q96SW2 whole entry, looked up): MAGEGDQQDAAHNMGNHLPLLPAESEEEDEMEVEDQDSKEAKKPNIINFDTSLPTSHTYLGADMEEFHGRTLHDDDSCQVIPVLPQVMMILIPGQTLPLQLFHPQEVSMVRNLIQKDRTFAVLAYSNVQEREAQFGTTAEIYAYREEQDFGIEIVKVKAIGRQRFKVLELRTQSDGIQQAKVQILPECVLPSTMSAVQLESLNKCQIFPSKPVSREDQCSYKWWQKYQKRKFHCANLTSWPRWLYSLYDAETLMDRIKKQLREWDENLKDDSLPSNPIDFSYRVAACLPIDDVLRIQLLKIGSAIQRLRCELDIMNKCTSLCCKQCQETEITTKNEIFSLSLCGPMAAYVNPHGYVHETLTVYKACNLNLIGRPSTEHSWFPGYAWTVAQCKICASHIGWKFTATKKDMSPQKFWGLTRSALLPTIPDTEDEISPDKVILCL

Row | Structure (SMILES) | Activity [1] | Activity [2] | Activity [3] | CC50 [4] | CC50 [5] | remaining at 0.5 h, 1 µM [6]
1 | CC1(C)[C@H](NC(=O)c2ccc(N3CCN(CCC4CCN(C(=O)C5CN(c6ccc7nnn(C8CCC(=O)NC8=O)c(=O)c7c6)C5)CC4)CC3)cc2)C(C)(C)[C@H]1Oc1ccc(C#N)c(Cl)c1 (stereo partly drawn) | 74% | 84% | 96% | 0.538 µM | 0.037 µM | 92.9%
2 | O=C1CC2(CCCC2)CC(=O)N1CCCCN1CCN(c2ncccn2)CC1 [BUSPIRONE] | – | – | – | – | – | 0.03%
3 | CC1(C)[C@H](NC(=O)c2ccc(N3CCN(C4CC5(CCN(c6cccc7nnn(C8CCC(=O)NC8=O)c(=O)c67)CC5)C4)CC3)cc2)C(C)(C)[C@H]1Oc1ccc(C#N)c(Cl)c1 (stereo partly drawn) | 0% | 26% | 71% | 13.4 µM | – | –
4 | CC1(C)[C@H](NC(=O)c2ccc(N3CCN(CCC4CCN(c5ccc6nnn(C7CCC(=O)NC7=O)c(=O)c6c5)CC4)CC3)cc2)C(C)(C)[C@H]1Oc1ccc(C#N)c(Cl)c1 (stereo partly drawn) | 51% | 94% | – | 0.449 µM | 0.12 µM | 86.7%
5 | CC1(C)[C@H](NC(=O)c2ccc(N3CCN(CC4CCN(C(=O)COc5ccc6nnn(C7CCC(=O)NC7=O)c(=O)c6c5)CC4)CC3)cc2)C(C)(C)[C@H]1Oc1ccc(C#N)c(Cl)c1 (stereo partly drawn) | 89% | 40% | 51% | 0.804 µM | – | –
6 | CC1(C)[C@H](NC(=O)c2ccc(N3CCN(C4CC5(CCN(C(=O)C6CN(c7ccc8nnn(C9CCC(=O)NC9=O)c(=O)c8c7)C6)CC5)C4)CC3)cc2)C(C)(C)[C@H]1Oc1ccc(C#N)c(Cl)c1 (stereo partly drawn) | 0% | 79% | 0% | 0.312 µM | 0.135 µM | –
7 | CC1(C)[C@H](NC(=O)c2ccc(N3CCN(CCOC4CCN(C(=O)C5CCN(c6ccc7nnn(C8CCC(=O)NC8=O)c(=O)c7c6)CC5)CC4)CC3)cc2)C(C)(C)[C@H]1Oc1ccc(C#N)c(Cl)c1 (stereo partly drawn) | 72% | 92% | 98% | 0.847 µM | 0.08 µM | 78.4%
8 | CC1(C)[C@H](NC(=O)c2ccc(N3CCN(CC4CCN(c5cccc6nnn(C7CCC(=O)NC7=O)c(=O)c56)CC4)CC3)cc2)C(C)(C)[C@H]1Oc1ccc(C#N)c(Cl)c1 (stereo partly drawn) | 15% | 77% | 78% | 0.613 µM | – | –
9 | CC1(C)[C@H](NC(=O)c2ccc(N3CCN(CCOC4CCN(C(=O)COc5ccc6nnn(C7CCC(=O)NC7=O)c(=O)c6c5)CC4)CC3)cc2)C(C)(C)[C@H]1Oc1ccc(C#N)c(Cl)c1 (stereo partly drawn) | 86% | 98% | 94% | 1.3 µM | 0.141 µM | –
10 | CC1(C)[C@H](NC(=O)c2ccc(N3CCN(C4CC5(CCN(c6ccc7nnn(C8CCC(=O)NC8=O)c(=O)c7c6)CC5)C4)CC3)cc2)C(C)(C)[C@H]1Oc1ccc(C#N)c(Cl)c1 (stereo partly drawn) | 15% | 95% | 81% | 0.214 µM | 0.113 µM | –
11 | CC1(C)[C@H](NC(=O)c2ccc(N3CCN(CCC4CCN(c5cccc6nnn(C7CCC(=O)NC7=O)c(=O)c56)CC4)CC3)cc2)C(C)(C)[C@H]1Oc1ccc(C#N)c(Cl)c1 (stereo partly drawn) | 0% | 31% | 90% | > 10 µM | 1.58 µM | –
12 | CC1(C)[C@H](NC(=O)c2ccc(N3CCN(CC4CCN(C(=O)CNc5ccc6nnn(C7CCC(=O)NC7=O)c(=O)c6c5)CC4)CC3)cc2)C(C)(C)[C@H]1Oc1ccc(C#N)c(Cl)c1 (stereo partly drawn) | 70% | 89% | 35% | 0.117 µM | 3.82 µM | –
13 | CC1(C)[C@H](NC(=O)c2ccc(N3CCN(CC4CCN(c5ccc6c(=O)n(C7CCC(=O)NC7=O)nnc6c5)CC4)CC3)cc2)C(C)(C)[C@H]1Oc1ccc(C#N)c(Cl)c1 (stereo partly drawn) | 28% | 60% | 83% | – | – | –

Source: ChEMBL document CHEMBL4706590, “Design and characterization of cereblon-mediated androgen receptor proteolysis-targeting chimeras” (Eur J Med Chem, 2020)
